This note sets out measurements from ChEMBL document CHEMBL3244169, “(1-(3-(Phenothiazin-10-yl)propyl)-4-piperidinyl)phenylmethanones, a novel class of long-acting neuroleptic agents” (J Med Chem, 1978).

Activity calls are given as the source filed them. The rule behind the calls is not given here.

The first data set concerns Mus musculus. Description: Neuroleptic activity in mouse assessed as suppression of conditioned avoidance behavior by measuring mean correct responses level at 10 mg/kg, ip administered 4 hrs prior to electric shock challenge. It is filed as functional. The following applies: route intraperitoneal. Put shortly: (§1)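 After 20 s a solenoid pushed each mouse back onto the grid, leaving 5 s to return and avoid the next shock. Trained mice reaching 90–100% correct avoidance (3–5 per group) received 10 mg/kg ip. Twenty trials were run before dosing and at intervals after. Percent correct avoidance per animal was averaged per group.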
As to `O=C(O)/C=C/C(=O)O.O=C(c1ccc(F)cc1)C1CCN(CCCN2c3ccccc3Sc3ccc(Cl)cc32)CC1`, the Activity was found to be 32%.
Consider `O=C(c1ccc(Cl)c(Cl)c1)C1CCN(CCCN2c3ccccc3Sc3ccc(Cl)cc32)CC1`, for which the Activity is on record as 92%.

A further data set relates to Mus musculus. In words: Neuroleptic activity in ip dosed ICR-DUB mouse assessed as survival administered 2 days prior to d-amphetamine challenge measured after 24 hrs. The class given is functional.
Conditions: not given
`O=C(CCCN1CCC(O)(c2ccc(Cl)cc2)CC1)c1ccc(F)cc1` [HALOPERIDOL]: the ED50 stood at 16 mg/kg.
The same measure, in the same setting: under `O=C(O)/C=C/C(=O)O.O=C(c1ccc(F)cc1)C1CCN(CCCN2c3ccccc3Sc3ccc(Cl)cc32)CC1` stands 4.6 mg/kg.
Turning to `OC1(c2ccc(Cl)c(C(F)(F)F)c2)CCN(CCCC(c2ccc(F)cc2)c2ccc(F)cc2)CC1` [PENFLURIDOL], the ED50 came out at 3 mg/kg.

The subject of a further data set is Mus musculus. Description: Neuroleptic activity in ip dosed ICR-DUB mouse assessed as survival administered 4 hrs prior to d-amphetamine challenge measured after 24 hrs. The class given is functional.
Conditions: not given
With `O=C(O)/C=C/C(=O)O.O=C(c1ccc(F)cc1)C1CCN(CCCN2c3ccccc3Sc3ccc(Cl)cc32)CC1`, the ED50 turned out to be 0.53 mg/kg.
Still for that read-out and setting: under `OC1(c2ccc(Cl)c(C(F)(F)F)c2)CCN(CCCC(c2ccc(F)cc2)c2ccc(F)cc2)CC1` [PENFLURIDOL] stands 1.82 mg/kg.

Another data set has as its system Mus musculus. Description: Neuroleptic activity in ip dosed ICR-DUB mouse assessed as survival administered 5 days prior to d-amphetamine challenge measured after 24 hrs. The class given is functional.
Conditions: not given
Take `O=C(O)/C=C/C(=O)O.O=C(c1ccc(F)cc1)C1CCN(CCCN2c3ccccc3Sc3ccc(Cl)cc32)CC1`: the ED50 is over 60 mg/kg.
Still for that read-out and setting: to `OC1(c2ccc(Cl)c(C(F)(F)F)c2)CCN(CCCC(c2ccc(F)cc2)c2ccc(F)cc2)CC1` [PENFLURIDOL] belongs “Active”.

The next data set deals with Mus musculus. Description: Toxicity in ICR-DUB mouse assessed as grooming of coat at 60 mg/kg, ip. The class given is organism-based. Details: dose 60 mg/kg, route intraperitoneal. The following applies: in vivo.
As for `O=C(O)/C=C/C(=O)O.O=C(c1ccc(F)cc1)C1CCN(CCCN2c3ccccc3Sc3ccc(Cl)cc32)CC1`, the Activity entry was “Toxic”.

A further data set has as its system Mus musculus. Description: Neuroleptic activity in mouse assessed as suppression of conditioned avoidance behavior by measuring mean correct responses level at 10 mg/kg, ip administered 2 days prior to electric shock challenge. The settings on record: route intraperitoneal. The class given is functional. Put shortly:
as §1
On to `O=C(O)/C=C/C(=O)O.O=C(c1ccc(F)cc1)C1CCN(CCCN2c3ccccc3Sc3ccc(Cl)cc32)CC1`, for which the Activity is 95%.

The next data set deals with Mus musculus. In words: Neuroleptic activity in mouse assessed as suppression of conditioned avoidance behavior by measuring mean correct responses level at 20 mg/kg, ip administered 7 days prior to electric shock challenge. It is filed as functional, organism-based. Details: dose 20 mg/kg.
Conditions: not given
Turning to `OC1(c2ccc(Cl)c(C(F)(F)F)c2)CCN(CCCC(c2ccc(F)cc2)c2ccc(F)cc2)CC1` [PENFLURIDOL], the result was Active.

The subject of a further data set is Mus musculus. Description: Neuroleptic activity in mouse assessed as suppression of conditioned avoidance behavior by measuring mean correct responses level at 10 mg/kg, ip administered 1 hr prior to electric shock challenge. It is filed as functional. The settings on record: route intraperitoneal. Put shortly:
as §1
For the compound `O=C(O)/C=C/C(=O)O.O=C(c1ccc(F)cc1)C1CCN(CCCN2c3ccccc3Sc3ccc(Cl)cc32)CC1`, the Activity turned out to be 80%.
`O=C(c1ccc(Cl)c(Cl)c1)C1CCN(CCCN2c3ccccc3Sc3ccc(Cl)cc32)CC1`: the Activity was 97%.

The next data set concerns Mus musculus. In words: Neuroleptic activity in ip dosed ICR-DUB mouse assessed as survival administered 16 hrs prior to d-amphetamine challenge measured after 24 hrs. It is filed as functional.
Conditions: not given
`O=C(CCCN1CCC(O)(c2ccc(Cl)cc2)CC1)c1ccc(F)cc1` [HALOPERIDOL]: the ED50 worked out at 0.58 mg/kg.
`O=C(O)/C=C/C(=O)O.O=C(c1ccc(F)cc1)C1CCN(CCCN2c3ccccc3Sc3ccc(Cl)cc32)CC1`: the ED50 turned out to be 0.72 mg/kg.
Same read-out and setting: under `OC1(c2ccc(Cl)c(C(F)(F)F)c2)CCN(CCCC(c2ccc(F)cc2)c2ccc(F)cc2)CC1` [PENFLURIDOL] stands 1.52 mg/kg.

The test system of a further data set is Mus musculus. In words: Neuroleptic activity in ip dosed ICR-DUB mouse assessed as survival administered 3 days prior to d-amphetamine challenge measured after 24 hrs.
Conditions: not given
It is filed as functional.
On to `O=C(CCCN1CCC(O)(c2ccc(Cl)cc2)CC1)c1ccc(F)cc1` [HALOPERIDOL], for which the ED50 entry was “Active”.
On the same count and under the same terms, under `O=C(O)/C=C/C(=O)O.O=C(c1ccc(F)cc1)C1CCN(CCCN2c3ccccc3Sc3ccc(Cl)cc32)CC1` stands 8.8 mg/kg; under `OC1(c2ccc(Cl)c(C(F)(F)F)c2)CCN(CCCC(c2ccc(F)cc2)c2ccc(F)cc2)CC1` [PENFLURIDOL], 17 mg/kg.

For a further data set, the system named is Mus musculus. In words: Neuroleptic activity in mouse assessed as suppression of conditioned avoidance behavior by measuring mean correct responses level at 10 mg/kg, ip administered 1 day prior to electric shock challenge. The class given is functional. The settings on record: route intraperitoneal. Put shortly:
as §1
For the compound `O=C(O)/C=C/C(=O)O.O=C(c1ccc(F)cc1)C1CCN(CCCN2c3ccccc3Sc3ccc(Cl)cc32)CC1`, the Activity was 57%.
On the same count and under the same terms, under `O=C(c1ccc(Cl)c(Cl)c1)C1CCN(CCCN2c3ccccc3Sc3ccc(Cl)cc32)CC1` stands 93%.

The test system of a further data set is Mus musculus. In words: Neuroleptic activity in mouse assessed as suppression of conditioned avoidance behavior by measuring mean correct responses level at 10 mg/kg, ip administered 8 hrs prior to electric shock challenge. It is filed as functional. The following applies: route intraperitoneal. The method, boiled down:
as §1
Take `O=C(O)/C=C/C(=O)O.O=C(c1ccc(F)cc1)C1CCN(CCCN2c3ccccc3Sc3ccc(Cl)cc32)CC1`: the Activity is given as 40%.
Still for that read-out and setting: to `O=C(c1ccc(Cl)c(Cl)c1)C1CCN(CCCN2c3ccccc3Sc3ccc(Cl)cc32)CC1` belongs 95%.

Another data set deals with Mus musculus. In words: Neuroleptic activity in ip dosed ICR-DUB mouse assessed as survival administered 4 days prior to d-amphetamine challenge measured after 24 hrs.
Conditions: not given
The class given is functional.
In the case of `O=C(O)/C=C/C(=O)O.O=C(c1ccc(F)cc1)C1CCN(CCCN2c3ccccc3Sc3ccc(Cl)cc32)CC1`, the ED50 was determined as 20.9 mg/kg.
Same read-out and setting: under `OC1(c2ccc(Cl)c(C(F)(F)F)c2)CCN(CCCC(c2ccc(F)cc2)c2ccc(F)cc2)CC1` [PENFLURIDOL] stands 47.5 mg/kg.

The test system of a further data set is Mus musculus. Description: Toxicity in ICR-DUB mouse assessed as depression at 60 mg/kg, ip measured for 5 days. It is filed as organism-based. The arrangement: dose 60 mg/kg, route intraperitoneal. The following applies: in vivo, 120 h.
`O=C(O)/C=C/C(=O)O.O=C(c1ccc(F)cc1)C1CCN(CCCN2c3ccccc3Sc3ccc(Cl)cc32)CC1`: the Activity result is recorded as “Toxic”.

The next data set has as its system Mus musculus. Description: Neuroleptic activity in ip dosed ICR-DUB mouse assessed as survival administered 7 days prior to d-amphetamine challenge measured after 24 hrs. It is filed as functional.
Conditions: not given
On to `O=C(O)/C=C/C(=O)O.O=C(c1ccc(F)cc1)C1CCN(CCCN2c3ccccc3Sc3ccc(Cl)cc32)CC1`, for which the ED50 entry is “inactive”.
Same read-out and setting: to `O=C(c1ccc(Cl)c(Cl)c1)C1CCN(CCCN2c3ccccc3Sc3ccc(Cl)cc32)CC1` belongs “inactive”.

The next data set has as its system Mus musculus. In words: Neuroleptic activity in mouse assessed as suppression of conditioned avoidance behavior by measuring mean correct responses level at 10 mg/kg, ip administered immediately prior to electric shock challenge. It is filed as functional. The settings on record: route intraperitoneal. Put shortly:
as §1
With `O=C(O)/C=C/C(=O)O.O=C(c1ccc(F)cc1)C1CCN(CCCN2c3ccccc3Sc3ccc(Cl)cc32)CC1`, the Activity is reported as 96%.
On the same count and under the same terms, under `O=C(c1ccc(Cl)c(Cl)c1)C1CCN(CCCN2c3ccccc3Sc3ccc(Cl)cc32)CC1` stands 97%.

The next data set deals with Mus musculus. Description: Toxicity in ICR-DUB mouse assessed as reduction in food intake at 60 mg/kg, ip. The class given is organism-based. Details: dose 60 mg/kg, route intraperitoneal. The settings on record: in vivo.
In the case of `O=C(O)/C=C/C(=O)O.O=C(c1ccc(F)cc1)C1CCN(CCCN2c3ccccc3Sc3ccc(Cl)cc32)CC1`, the Activity result is “Toxic”.

A further data set concerns Mus musculus. In words: Neuroleptic activity in ip dosed ICR-DUB mouse assessed as survival administered 1 hr prior to d-amphetamine challenge measured after 24 hrs. The class given is functional.
Conditions: not given
With `O=C(CCCN1CCC(O)(c2ccc(Cl)cc2)CC1)c1ccc(F)cc1` [HALOPERIDOL], the ED50 worked out at 0.09 mg/kg.
Same read-out and setting: to `O=C(O)/C=C/C(=O)O.O=C(c1ccc(F)cc1)C1CCN(CCCN2c3ccccc3Sc3ccc(Cl)cc32)CC1` belongs 0.17 mg/kg; to `O=C(c1ccc(Cl)c(Cl)c1)C1CCN(CCCN2c3ccccc3Sc3ccc(Cl)cc32)CC1`, over 16 mg/kg; to `OC1(c2ccc(Cl)c(C(F)(F)F)c2)CCN(CCCC(c2ccc(F)cc2)c2ccc(F)cc2)CC1` [PENFLURIDOL], 1.28 mg/kg.

In a further data set the test system is Mus musculus. Description: Neuroleptic activity in mouse assessed as suppression of conditioned avoidance behavior by measuring mean correct responses level at 10 mg/kg, ip administered 2 hrs prior to electric shock challenge. The settings on record: route intraperitoneal. It is filed as functional. Put shortly:
as §1
As for `O=C(O)/C=C/C(=O)O.O=C(c1ccc(F)cc1)C1CCN(CCCN2c3ccccc3Sc3ccc(Cl)cc32)CC1`, the Activity came out at 38%.
On the same count and under the same terms, under `O=C(c1ccc(Cl)c(Cl)c1)C1CCN(CCCN2c3ccccc3Sc3ccc(Cl)cc32)CC1` stands 97%.
